# Results taken from ChEMBL document CHEMBL3045119, “Synthesis and fungicidal activity of novel aminophenazine-1-carboxylate derivatives” (J Agric Food Chem, 2010).
# Assays:
# [1] = test system: Mycosphaerella arachidis; test: Fungicidal activity against Mycosphaerella arachidis assessed as inhibition of mycelium growth at 50 ug/mL by mycelium growth rate method; type: functional
# Method in brief: (§1)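 Mycelium growth rate method: colony diameters measured once mycelia had grown completely, and the relative inhibition rate (%) calculated from the diameters by formula. Phenazine-1-carboxylic acid ran as control. Values are the average of three replicate results.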
# [2] = test system: Alternaria solani; test: Fungicidal activity against Alternaria solani assessed as inhibition of mycelium growth at 50 ug/mL by mycelium growth rate method; type: functional; method in brief: as §1
# [3] = test system: Fusarium graminearum; test: Fungicidal activity against Fusarium graminearum assessed as inhibition of mycelium growth at 50 ug/mL by mycelium growth rate method; type: functional; method in brief: as §1
# [4] = test system: Fusarium oxysporum; test: Fungicidal activity against Fusarium oxysporum assessed as inhibition of mycelium growth at 50 ug/mL by mycelium growth rate method; type: functional; method in brief: as §1
# [5] = test system: Botryosphaeria berengeriana; test: Fungicidal activity against Botryosphaeria berengeriana assessed as inhibition of mycelium growth at 50 ug/mL by mycelium growth rate method; type: functional; method in brief: as §1
# [6] = test system: Mycosphaerella arachidis; test: Fungicidal activity against Mycosphaerella arachidis assessed as inhibition of mycelium growth by mycelium growth rate method; type: functional, organism-based; method in brief: as §1
# [7] = test system: Fusarium oxysporum; test: Fungicidal activity against Fusarium oxysporum assessed as inhibition of mycelium growth by mycelium growth rate method; type: functional, organism-based; method in brief: as §1
# [8] = test system: Alternaria solani; test: Fungicidal activity against Alternaria solani assessed as inhibition of mycelium growth by mycelium growth rate method; type: functional, organism-based; method in brief: as §1
# [9] = test system: Fusarium graminearum; test: Fungicidal activity against Fusarium graminearum assessed as inhibition of mycelium growth by mycelium growth rate method; type: functional, organism-based; method in brief: as §1
# [10] = test system: Botryosphaeria berengeriana; test: Fungicidal activity against Botryosphaeria berengeriana assessed as inhibition of mycelium growth by mycelium growth rate method; type: functional, organism-based; method in brief: as §1
Compound,inhibition at 50 µg/mL [1] [%],inhibition at 50 µg/mL [2] [%],inhibition at 50 µg/mL [3] [%],inhibition at 50 µg/mL [4] [%],inhibition at 50 µg/mL [5] [%],EC50 [6] [µg/mL],EC50 [7] [µg/mL],EC50 [8] [µg/mL],EC50 [9] [µg/mL],EC50 [10] [µg/mL]
Nc1ccc2nc3cccc(C(=O)O)c3nc2c1,11.5,5.9,33.9,6.9,9.6,–,–,–,–,–
COC(=O)c1cccc2nc3c(N)cccc3nc12,26.9,100,36.3,40,100,> 50,> 50,20.5,> 50,3
CCOC(=O)c1cccc2nc3c(N)cccc3nc12,32,51,41.8,33.3,100,> 50,> 50,40.1,> 50,4.44
CCCOC(=O)c1cccc2nc3c(N)cccc3nc12,30,46.7,43.6,36.7,57.1,–,–,–,–,–
CCCCOC(=O)c1cccc2nc3c(N)cccc3nc12,8.3,24.2,2.7,21.4,15.6,–,–,–,–,–
COC(=O)c1cccc2nc3cc(N)ccc3nc12,0,33.3,15.1,10.8,25,–,–,–,–,–
CCOC(=O)c1cccc2nc3cc(N)ccc3nc12,7.7,29.4,11.3,31,44.2,–,–,–,–,–
CCCOC(=O)c1cccc2nc3cc(N)ccc3nc12,26.1,16.7,25.5,10,19.6,–,–,–,–,–
CCCCOC(=O)c1cccc2nc3cc(N)ccc3nc12,17.4,43.3,7.3,13.3,29.6,–,–,–,–,–
COC(=O)c1cccc2nc3ccc(N)cc3nc12,4,10,18.2,23.3,37.1,–,–,–,–,–
CCOC(=O)c1cccc2nc3ccc(N)cc3nc12,12,20,20,16.7,51.4,–,–,–,–,–
CCCOC(=O)c1cccc2nc3ccc(N)cc3nc12,20,20.2,27.3,33.3,48.6,–,–,–,–,–
CCCCOC(=O)c1cccc2nc3ccc(N)cc3nc12,24,23.3,23.6,26.7,34.3,–,–,–,–,–
CCOC(=O)c1cccc2nc3cc(N)c(OCC)cc3nc12,11.5,17.6,14.5,6.9,26.9,–,–,–,–,–
CCCOC(=O)c1cccc2nc3cc(N)c(OCCC)cc3nc12,21.7,20,20,0,26.5,–,–,–,–,–
CCCCOC(=O)c1cccc2nc3cc(N)c(OCCCC)cc3nc12,13,13.3,23.6,0,25.5,–,–,–,–,–
CCCCOC(=O)c1cccc2nc3cc(OCCCC)c(N)cc3nc12,16.7,17.4,42.4,20,34.3,–,–,–,–,–
COC(=O)c1cccc2nc3c(C(=O)CCCCl)cccc3nc12,0,13.8,25,0,41.1,–,–,–,–,–
Nc1cccc2nc3c(C(=O)O)cccc3nc12,7.7,0,12.9,13.8,19.2,–,–,–,–,–
O=C(O)c1cccc2nc3ccccc3nc12 [PHENAZINE-1-CARBOXYLIC ACID],92.3,100,43.1,65.4,100,13.2,14.9,18.5,> 50,3.58
